From ChEMBL document CHEMBL1144030, “Synthesis of a potent and selective (18)F-labeled delta-opioid receptor antagonist derived from the Dmt-Tic pharmacophore for positron emission tomography imaging” (J Med Chem, 2008)
Square brackets hold non-standard residues; d marks the D form. Peptide text beside a SMILES is read from it. * marks the point of attachment. Dmt = Cc1cc(O)cc(C)c1C[C@H](N)C(=O)O; Tic = O=C(O)[C@@H]1Cc2ccccc2CN1; Cbz = O=C(OCc1ccccc1)*

Experiments:
Mu-type opioid receptor [1] = target: Mu-type opioid receptor (Rattus norvegicus, UniProt P33535); assay: Displacement of [3H]DAMGO from mu opioid receptor in Sprague-Dawley rat brain P2 synaptosomal membrane
Outline: (§1)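 Competition binding on rat brain P2 synaptosomes, preincubated to strip endogenous opioids and stored at −80 °C in buffered 20% glycerol. Equilibrium 2.5 h at 23 °C. Separation on GFC filters presoaked in 0.1% polyethylenimine, washed three times with ice-cold buffered BSA. Duplicates, five to eight doses, 3–5 independent membrane preparations; Ki by Cheng-Prusoff, mean ± SE.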

Rattus norvegicus = organism: Rattus norvegicus; assay: Ratio of Ki for mu opioid receptor to delta opioid receptor in Sprague-Dawley rat brain P2 synaptosomal membrane
Outline: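 Ratio of Ki values from rat brain P2 synaptosome competition binding (2.5 h, 23 °C, equilibrium; filtration on polyethylenimine-treated GFC filters). Ki by Cheng-Prusoff from duplicate assays at five to eight doses, 3–5 independent preparations.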

[2] = target: Delta-type opioid receptor (Rattus norvegicus, UniProt P33533); assay: Displacement of [3H]deltorphin2 from delta opioid receptor in Sprague-Dawley rat brain P2 synaptosomal membrane; outline: as §1
[3] = target: T1, Delta-type opioid receptor (Mus musculus, UniProt P32300); assay: Antagonist activity at delta opioid receptor in electrically stimulated-mouse vas deferens; assay type: functional, tissue-based; details: read-out: pA2 (converted)
Outline: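 Mouse vas deferens in organ bath with physiological salt buffer, pH 7.5, electrically stimulated. Antagonism measured against the delta agonist deltorphin-II and expressed as pA2 derived by Schild plot.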

Mu-type opioid receptor [4] = target: Mu-type opioid receptor (Cavia porcellus, UniProt P97266); assay: Agonist activity at mu opioid receptor in Hartley guinea pig assessed as inhibition of electrically evoked-contraction; assay type: functional
Outline: (§2)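 Isolated tissue: single mouse vas deferens (delta) or myenteric plexus longitudinal muscle strips, 2–3 cm, from small intestine of male Hartley guinea pigs (mu), in organ baths with balanced salt solution, pH 7.5. Inhibition of electrically evoked contraction; IC50 (nM) from dose-response curves, mean ± SE of five or six separate assays.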

[5] = target: T1, Delta-type opioid receptor; assay: Agonist activity at delta opioid receptor in mouse vas deferens assessed as inhibition of electrically evoked-contraction; assay type: functional, tissue-based; outline: as §2

T1 sequence (P32300 whole entry): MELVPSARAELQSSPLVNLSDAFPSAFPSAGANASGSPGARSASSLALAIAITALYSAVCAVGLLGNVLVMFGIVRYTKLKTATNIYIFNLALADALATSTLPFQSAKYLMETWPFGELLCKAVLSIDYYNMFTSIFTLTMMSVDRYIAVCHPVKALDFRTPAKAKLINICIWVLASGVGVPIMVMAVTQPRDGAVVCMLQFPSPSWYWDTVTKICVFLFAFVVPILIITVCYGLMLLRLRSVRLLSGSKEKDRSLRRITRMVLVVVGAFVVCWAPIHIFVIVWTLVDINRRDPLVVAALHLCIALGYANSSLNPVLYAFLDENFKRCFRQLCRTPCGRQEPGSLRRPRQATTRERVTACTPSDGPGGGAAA
Sequence of Mu-type opioid receptor (Rattus norvegicus, UniProt P33535) (P33535 whole entry): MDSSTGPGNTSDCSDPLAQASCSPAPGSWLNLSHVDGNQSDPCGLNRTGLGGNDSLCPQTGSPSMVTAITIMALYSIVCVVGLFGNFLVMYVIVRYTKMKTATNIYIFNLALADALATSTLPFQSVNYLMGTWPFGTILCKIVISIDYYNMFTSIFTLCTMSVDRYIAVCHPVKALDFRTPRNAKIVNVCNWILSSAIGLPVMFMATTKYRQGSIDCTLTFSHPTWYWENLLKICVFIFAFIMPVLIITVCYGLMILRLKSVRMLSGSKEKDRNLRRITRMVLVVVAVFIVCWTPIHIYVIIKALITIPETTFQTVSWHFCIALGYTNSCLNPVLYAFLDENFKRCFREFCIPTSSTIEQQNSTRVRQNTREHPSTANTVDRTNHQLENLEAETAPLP
Sequence of Mu-type opioid receptor (Cavia porcellus, UniProt P97266) (P97266 whole entry): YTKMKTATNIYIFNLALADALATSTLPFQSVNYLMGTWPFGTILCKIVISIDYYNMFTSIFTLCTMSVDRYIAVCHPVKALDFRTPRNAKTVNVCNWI
Sequence of Delta-type opioid receptor (Rattus norvegicus, UniProt P33533) (P33533 whole entry): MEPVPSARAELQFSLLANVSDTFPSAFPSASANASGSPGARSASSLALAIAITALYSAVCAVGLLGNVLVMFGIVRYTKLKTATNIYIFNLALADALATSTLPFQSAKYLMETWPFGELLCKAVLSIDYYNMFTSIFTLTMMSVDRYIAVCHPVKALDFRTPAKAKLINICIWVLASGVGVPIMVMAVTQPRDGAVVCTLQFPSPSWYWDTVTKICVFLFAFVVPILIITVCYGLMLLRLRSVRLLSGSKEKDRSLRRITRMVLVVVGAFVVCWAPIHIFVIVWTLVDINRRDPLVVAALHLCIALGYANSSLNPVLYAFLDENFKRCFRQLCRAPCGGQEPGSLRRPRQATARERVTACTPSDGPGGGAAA

Row | SMILES | Ki (Mu-type opioid receptor [1]) [nM] | Ratio Ki (Rattus norvegicus) | Ki [2] [nM] | Kb [3] [nM] | IC50 (Mu-type opioid receptor [4]) [nM] | IC50 [5] [nM]
1 | Cc1cc(O)cc(C)c1C[C@H](N)C(=O)N1Cc2ccccc2C[C@@H]1C(=O)NCCCC[C@H](NC(=O)c1ccc(F)cc1)C(=O)O | 41.2 | 240 | 0.172 | 5.62 | 1920 | –
2 | Cc1cc(O)cc(O)c1C[C@H](N)C(=O)N1Cc2ccccc2C[C@@H]1C(=O)N[C@@H](Cc1ccccc1)C(=O)N[C@@H](CCCCNC(=O)OCc1ccccc1)C(=O)O | – | 145 | – | – | – | –
3 | Cc1cc(O)cc(C)c1C[C@H](N)C(=O)N1Cc2ccccc2C[C@H]1C(=O)N[C@@H](Cc1ccccc1)C(=O)N[C@@H](CCCCNC(=O)c1ccc(F)cc1)C(=O)O | 13.2 | – | 0.248 | 0.355 | 50.6 | 5180
4 | Cc1cc(O)cc(C)c1C[C@H](N)C(=O)N1Cc2ccccc2C[C@@H]1C(=O)N[C@@H](Cc1ccccc1)C(=O)N[C@@H](CCCCNC(=O)c1ccc(F)cc1)C(=O)O | – | 53 | – | – | – | –
5 | Cc1cc(O)cc(C)c1C[C@H](N)C(=O)N1Cc2ccccc2C[C@H]1C(=O)N[C@@H](Cc1ccccc1)C(=O)N[C@@H](CCCCNC(=O)OCc1ccccc1)C(=O)O (H-[Dmt][Tic]FK(Cbz)-OH) | 2.75 | – | 0.019 | – | > 10000 | –
